# Source: ChEMBL document CHEMBL4043273, “Phenotypic Optimization of Urea-Thiophene Carboxamides To Yield Potent, Well Tolerated, and Orally Active Protective Agents against Aminoglycoside-Induced Hearing Loss” (J Med Chem, 2018)
# Calls of active or inactive are those of the source.
# What was measured:
# [1] = Aqueous solubility of compound at pH 7.4; assay type: physicochemical
# [2] = target: Voltage-gated inwardly rectifying potassium channel KCNH2 (Homo sapiens, UniProt Q12809)
# [3] = Drug metabolism assessed as air oxidation; assay type: physicochemical
# Danio rerio [4] = species on record: Danio rerio; test: Protection against neomycin-induced hair cell death in AB zebra fish larvae assessed as increase in hair cell survival preincubated for 1 hr followed by neomycin challenge for 1 hr by DASPEI staining-based epifluorescence dissecting microscopic method; assay type: functional
# Plasma [5] = test: (§1) Protein binding in human plasma; assay type: ADME, cell-free
# HepG2 = test: Cytotoxicity against human HepG2 cells assessed as decrease in cell growth after 72 hrs by celltiter glo assay; assay type: cell-based; conditions: HepG2, 72 h
# Rattus norvegicus [6] = test: Acute toxicity in rat at 50 mg/kg, iv; assay type: organism-based; conditions: in vivo
# Rattus norvegicus [7] = species on record: Rattus norvegicus; test: (§2) Elimination half life in rat by LC-MS method; assay type: ADME; conditions: in vivo
# Plasma [8] = test: (§3) Protein binding in rat plasma; assay type: ADME, cell-free
# Rattus norvegicus [9] = test: (§4) Oral bioavailability in rat at 25 mg/kg; assay type: ADME, organism-based; conditions: in vivo
# Cytochrome P450 2C19 = Cytochrome P450 2C19 (Homo sapiens, UniProt P33261); test: Inhibition of CYP2C19 (unknown origin); assay type: ADME
# Cytochrome P450 2C9 = Cytochrome P450 2C9 (Homo sapiens, UniProt P11712); test: Inhibition of CYP2C9 (unknown origin); assay type: ADME
# Cytochrome P450 2D6 = Cytochrome P450 2D6 (Homo sapiens, UniProt P10635); test: Inhibition of CYP2D6 (unknown origin); assay type: ADME
# Cytochrome P450 3A4 = Cytochrome P450 3A4 (Homo sapiens, UniProt P08684); test: Inhibition of CYP3A4 (unknown origin); assay type: ADME
# [10] = Ratio of IC50 for human ERG expressed in HEK293 cells to HC50 for protection against neomycin-induced hair cell death in AB zebra fish larvae
# Rattus norvegicus [11] = test: Protection against kanamycin-induced hearing loss at 8 to 32 kHz in Sprague-Dawley rat at 25 mg/kg/day, ip treated for 14 days followed by recovery without treatment for additional 14 days by auditory brain stem response assay; assay type: functional, organism-based
# Escherichia coli [12] = test: Effect on neomycin MIC for Escherichia coli ATCC 25922; assay type: functional
# Escherichia coli [13] = test: Effect on neomycin MBC for Escherichia coli ATCC 25922; assay type: functional
# Danio rerio [14] = species on record: Danio rerio; test: Protection against neomycin-induced hair cell death in AB zebra fish larvae assessed as increase in hair cell survival at 2.8 uM preincubated for 1 hr followed by neomycin challenge for 1 hr by DASPEI staining-based epifluorescence dissecting microscopic method relative to control; assay type: functional
# In short: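 AB larvae raised at 28.5°C in embryo medium and tested at 5-7 dpf, ten fish per basket. Pretreatment with compound for 1 h at 1.56–25 µM (halved further if the lowest dose protected), then compound plus 200 µM neomycin for 1 h. After rinsing, 0.05% DASPEI stain for 15 min and MS222 anaesthesia. Ten neuromasts per fish scored 0–2 under epifluorescence, normalised to untreated fish as % survival; HC50 linearly interpolated.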
# [15] = Metabolic stability in microsomes (unknown origin); assay type: ADME, Microsome
# [16] = as §1; assay type: ADME, cell-free; conditions: read-out: PPB
# Rattus norvegicus [17] = test: Change in hearing threshold in Fischer 344 rat at 5 to 25 mg/kg/day administered via oral gavage for 12 days; assay type: ADME, organism-based; conditions: in vivo, 288 h
# In short: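 Fischer 344 rats given compound alone by oral gavage at 5 or 25 mg/kg/day for 12 days (n=3 per dose), vehicle PEG300:DMA:EtOH:H2O. ABR thresholds measured before dosing and after a 2-week recovery, under isoflurane anaesthesia in a sound-attenuating chamber.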
# [18] = Permeability across MDCK cells expressing MDR1; assay type: ADME, cell-based, Canis lupus familiaris; conditions: dog, read-out: permeability
# [19] = as §2; assay type: ADME; conditions: in vivo, read-out: beta t1/2 (converted)
# [20] = as §3; assay type: ADME, cell-free; conditions: read-out: PPB
# [21] = Protein binding in plasma; conditions: read-out: PPB (converted)
# [22] = as §4; assay type: ADME, organism-based; conditions: in vivo
# Pseudomonas aeruginosa [23] = test: Effect on tobramycin MIC for aminoglycoside-resistant Pseudomonas aeruginosa 6322; assay type: functional
# Pseudomonas aeruginosa [24] = test: Effect on tobramycin MIC for Pseudomonas aeruginosa 6325; assay type: functional
# Pseudomonas aeruginosa [25] = test: Effect on tobramycin MIC for Pseudomonas aeruginosa 6471; assay type: functional
# Pseudomonas aeruginosa [26] = test: Effect on tobramycin MIC for Pseudomonas aeruginosa 103 ATCC 27853; assay type: functional
# Pseudomonas aeruginosa [27] = test: Effect on amikacin MIC for Pseudomonas aeruginosa 103 ATCC 27853; assay type: functional
# Pseudomonas aeruginosa [28] = test: Effect on amikacin MIC for aminoglycoside-resistant Pseudomonas aeruginosa 6322; assay type: functional
# Pseudomonas aeruginosa [29] = test: Effect on amikacin MIC for Pseudomonas aeruginosa 6160; assay type: functional
# Pseudomonas aeruginosa [30] = test: Effect on kanamycin MIC for Pseudomonas aeruginosa 6160; assay type: functional
# Pseudomonas aeruginosa [31] = test: Effect on neomycin MIC for aminoglycoside-resistant Pseudomonas aeruginosa 6322; assay type: functional
# Pseudomonas aeruginosa [32] = test: Effect on neomycin MIC for Pseudomonas aeruginosa 103 ATCC 27853; assay type: functional
# Pseudomonas aeruginosa [33] = test: Effect on kanamycin MIC for Pseudomonas aeruginosa 103 ATCC 27853; assay type: functional
# Rattus norvegicus [34] = test: Protection against amikacin-induced hair cell death in Fischer 344 rat corti at 5 mg/kg/day administered via oral gavage for 12 days followed by recovery without treatment for additional 14 days by immunohistochemical method; assay type: functional, organism-based
# In short: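 Rats given amikacin 320 mg/kg/day s.c. plus compound 5 mg/kg p.o. daily for 12 days; saline s.c. controls. Cochleae fixed in 4% paraformaldehyde and dissected. Organ of Corti immunostained for myosin 7A (hair cells), Sox2 (supporting-cell nuclei) and neurofilament (neuronal processes). Basal turn imaged by confocal microscopy.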
# Rattus norvegicus [35] = test: Protection against amikacin-induced hearing loss at 2 to 32 kHz in Fischer 344 rat at 5 mg/kg/day administered via oral gavage for 12 days followed by recovery without treatment for additional 14 days by auditory brain stem response assay; assay type: functional, organism-based
# In short: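 Male Fischer 344 rats had ABR thresholds measured 1–2 weeks before treatment and 2 weeks after it, under isoflurane, on a heating pad near 37°C, in a sound-attenuating chamber. Amikacin 320 mg/kg/day s.c. for 12 days, with compound 5 mg/kg/day by oral gavage in PEG300:DMA:EtOH:H2O. Groups: amikacin alone or amikacin plus compound.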
# Pseudomonas aeruginosa [36] = test: Effect on tobramycin MIC for Pseudomonas aeruginosa 6160; assay type: functional
# Pseudomonas aeruginosa [37] = test: Effect on kanamycin MIC for Pseudomonas aeruginosa 6325; assay type: functional
# [38] = system: Mycobacterium tuberculosis; test: Effect on kanamycin-induced antibacterial activity against Mycobacterium tuberculosis in mouse pulmonary tuberculosis model; assay type: functional
# [39] = system: Mycobacterium tuberculosis; test: Effect on amikacin MIC for Mycobacterium tuberculosis H37Rv at 1 to 10 uM; assay type: functional
# Pseudomonas aeruginosa [40] = test: Effect on neomycin MIC for Pseudomonas aeruginosa 6160; assay type: functional
# Pseudomonas aeruginosa [41] = test: Effect on kanamycin MIC for Pseudomonas aeruginosa 6471; assay type: functional
# [42] = system: Mycobacterium tuberculosis; test: Effect on amikacin-induced antibacterial activity against Mycobacterium tuberculosis in mouse pulmonary tuberculosis model; assay type: functional
# Pseudomonas aeruginosa [43] = test: Effect on neomycin MIC for Pseudomonas aeruginosa 6471; assay type: functional
# Pseudomonas aeruginosa [44] = test: Effect on amikacin MIC for Pseudomonas aeruginosa 6471; assay type: functional
# Pseudomonas aeruginosa [45] = test: Effect on neomycin MIC for Pseudomonas aeruginosa 6325; assay type: functional
# Pseudomonas aeruginosa [46] = test: Effect on kanamycin MIC for aminoglycoside-resistant Pseudomonas aeruginosa 6322; assay type: functional
# Pseudomonas aeruginosa [47] = test: Effect on amikacin MIC for Pseudomonas aeruginosa 6325; assay type: functional
# [48] = system: Mycobacterium tuberculosis; test: Effect on moxifloxacin-induced antibacterial activity against Mycobacterium tuberculosis in mouse pulmonary tuberculosis model; assay type: functional
# [49] = aqueous medium, read-out: solubility
# Sequence of Voltage-gated inwardly rectifying potassium channel KCNH2 (Q12809 whole entry): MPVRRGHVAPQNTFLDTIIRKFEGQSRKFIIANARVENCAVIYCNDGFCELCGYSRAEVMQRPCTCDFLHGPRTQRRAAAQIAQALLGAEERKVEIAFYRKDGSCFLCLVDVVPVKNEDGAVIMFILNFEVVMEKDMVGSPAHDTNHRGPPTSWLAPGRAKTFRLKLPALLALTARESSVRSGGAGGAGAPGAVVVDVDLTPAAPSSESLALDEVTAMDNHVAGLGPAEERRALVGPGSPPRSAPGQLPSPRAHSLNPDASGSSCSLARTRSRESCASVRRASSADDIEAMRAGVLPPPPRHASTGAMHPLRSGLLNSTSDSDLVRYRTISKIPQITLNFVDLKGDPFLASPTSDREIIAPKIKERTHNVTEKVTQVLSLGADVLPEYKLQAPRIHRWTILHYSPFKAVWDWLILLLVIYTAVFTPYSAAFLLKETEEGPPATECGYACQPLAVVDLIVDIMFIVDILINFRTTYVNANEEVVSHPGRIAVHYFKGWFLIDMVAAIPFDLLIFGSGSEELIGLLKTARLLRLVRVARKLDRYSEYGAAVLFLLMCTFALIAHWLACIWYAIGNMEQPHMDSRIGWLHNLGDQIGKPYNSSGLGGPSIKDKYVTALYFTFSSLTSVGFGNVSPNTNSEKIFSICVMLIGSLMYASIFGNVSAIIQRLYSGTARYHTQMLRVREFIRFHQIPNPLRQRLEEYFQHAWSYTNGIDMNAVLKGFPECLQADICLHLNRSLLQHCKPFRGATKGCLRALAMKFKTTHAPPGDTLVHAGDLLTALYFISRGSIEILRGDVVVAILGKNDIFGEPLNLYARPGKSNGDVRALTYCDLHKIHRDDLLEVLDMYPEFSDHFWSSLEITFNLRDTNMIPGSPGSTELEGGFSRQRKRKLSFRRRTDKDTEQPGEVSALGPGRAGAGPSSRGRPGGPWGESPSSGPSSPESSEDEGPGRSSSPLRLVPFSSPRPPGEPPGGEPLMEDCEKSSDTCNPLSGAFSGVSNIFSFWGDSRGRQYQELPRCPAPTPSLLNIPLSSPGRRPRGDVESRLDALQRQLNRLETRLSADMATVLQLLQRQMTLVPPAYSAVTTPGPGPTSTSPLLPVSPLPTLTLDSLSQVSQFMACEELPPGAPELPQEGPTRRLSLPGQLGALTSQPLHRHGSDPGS
# Sequence of Cytochrome P450 3A4 (P08684 whole entry): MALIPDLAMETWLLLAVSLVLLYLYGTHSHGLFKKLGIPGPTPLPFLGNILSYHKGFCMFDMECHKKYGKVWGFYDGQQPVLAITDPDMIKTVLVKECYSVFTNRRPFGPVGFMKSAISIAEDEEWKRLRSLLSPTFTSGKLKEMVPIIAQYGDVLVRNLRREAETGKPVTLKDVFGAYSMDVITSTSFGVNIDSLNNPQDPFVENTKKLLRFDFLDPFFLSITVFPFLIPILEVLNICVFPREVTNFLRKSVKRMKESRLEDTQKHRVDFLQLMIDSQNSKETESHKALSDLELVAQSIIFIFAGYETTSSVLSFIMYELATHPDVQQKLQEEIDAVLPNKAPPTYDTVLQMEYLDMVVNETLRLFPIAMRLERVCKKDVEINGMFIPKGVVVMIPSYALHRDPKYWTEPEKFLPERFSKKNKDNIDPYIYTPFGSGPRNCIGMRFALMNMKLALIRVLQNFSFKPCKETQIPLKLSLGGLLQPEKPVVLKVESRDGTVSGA
# Sequence of Cytochrome P450 2C9 (P11712 whole entry): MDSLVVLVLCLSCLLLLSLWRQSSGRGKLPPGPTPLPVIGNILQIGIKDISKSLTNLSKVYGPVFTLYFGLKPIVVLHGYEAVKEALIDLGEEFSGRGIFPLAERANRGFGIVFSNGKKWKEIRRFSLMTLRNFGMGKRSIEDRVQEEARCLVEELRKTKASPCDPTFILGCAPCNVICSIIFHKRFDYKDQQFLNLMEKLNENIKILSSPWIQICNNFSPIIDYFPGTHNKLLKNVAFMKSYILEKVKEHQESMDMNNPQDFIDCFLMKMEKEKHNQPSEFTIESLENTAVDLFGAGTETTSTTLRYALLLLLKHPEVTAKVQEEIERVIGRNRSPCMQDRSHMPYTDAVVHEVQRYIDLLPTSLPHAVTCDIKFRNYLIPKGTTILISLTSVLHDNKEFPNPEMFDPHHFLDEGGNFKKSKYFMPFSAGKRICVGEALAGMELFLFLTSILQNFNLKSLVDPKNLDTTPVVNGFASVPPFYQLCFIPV
# Sequence of Cytochrome P450 2C19 (P33261 whole entry): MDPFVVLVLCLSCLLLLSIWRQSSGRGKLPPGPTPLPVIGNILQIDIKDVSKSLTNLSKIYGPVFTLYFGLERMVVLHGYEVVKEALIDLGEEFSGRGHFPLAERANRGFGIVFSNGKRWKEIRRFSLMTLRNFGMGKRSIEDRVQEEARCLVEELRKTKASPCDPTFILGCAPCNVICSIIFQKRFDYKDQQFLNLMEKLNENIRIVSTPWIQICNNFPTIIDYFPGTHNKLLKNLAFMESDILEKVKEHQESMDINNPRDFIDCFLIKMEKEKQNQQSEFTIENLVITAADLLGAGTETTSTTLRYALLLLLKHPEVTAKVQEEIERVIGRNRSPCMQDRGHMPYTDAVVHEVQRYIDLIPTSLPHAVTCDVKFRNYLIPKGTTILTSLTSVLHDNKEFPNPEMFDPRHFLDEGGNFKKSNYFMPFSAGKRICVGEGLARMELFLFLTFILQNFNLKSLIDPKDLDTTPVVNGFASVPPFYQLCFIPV
# Sequence of Cytochrome P450 2D6 (P10635 whole entry): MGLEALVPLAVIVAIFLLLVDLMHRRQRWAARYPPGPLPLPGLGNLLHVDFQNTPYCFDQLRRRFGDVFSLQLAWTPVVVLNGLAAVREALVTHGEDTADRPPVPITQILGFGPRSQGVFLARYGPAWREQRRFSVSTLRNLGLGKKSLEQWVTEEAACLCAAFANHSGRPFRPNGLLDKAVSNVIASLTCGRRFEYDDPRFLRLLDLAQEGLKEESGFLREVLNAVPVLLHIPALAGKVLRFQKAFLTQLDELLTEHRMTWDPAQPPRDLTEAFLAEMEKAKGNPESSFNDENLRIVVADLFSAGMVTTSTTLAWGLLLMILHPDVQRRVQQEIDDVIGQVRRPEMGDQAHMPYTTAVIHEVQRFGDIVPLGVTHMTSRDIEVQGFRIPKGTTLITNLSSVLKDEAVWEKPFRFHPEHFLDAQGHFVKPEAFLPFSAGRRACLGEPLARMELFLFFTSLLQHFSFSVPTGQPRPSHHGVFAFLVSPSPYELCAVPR
structure (smiles),measurement,setting,value
CCN1CCc2c(sc(NC(=O)Nc3ccc(Cl)cc3)c2C(N)=O)C1 [listing 1 of 2 here],solubility,[1]; buffer,85 µM
CCN1CCc2c(sc(NC(=O)Nc3ccc(Cl)cc3)c2C(N)=O)C1.Cl,IC50,[2],3.26 µM
same,Drug metabolism,[3],Metabolite_Detected
same,EC50,Danio rerio [4],3.12 µM
same,PPB,Plasma [5],95.9%
same,IC50,HepG2,> 300 µM
same,Activity,Rattus norvegicus [6],Non-Toxic
same,beta t1/2,Rattus norvegicus [7],2.1 h
same,PPB,Plasma [8],94.1%
same,F,Rattus norvegicus [9],46%
CC1(C)Cc2c(sc(NC(=O)Nc3ccc(Cl)cc3)c2C(N)=O)C(C)(C)N1.Cl,inhibition (INH),Cytochrome P450 2C19; human,Not Active
same,IC50,[2],> 30 µM
same,inhibition (INH),Cytochrome P450 2C9; human,Not Active
same,Drug metabolism,[3],Metabolite_Notdetected
same,EC50,Danio rerio [4],1.24 µM
same,inhibition (INH),Cytochrome P450 2D6; human,Not Active
same,PPB,Plasma [5],96.5%
same,IC50,HepG2,> 300 µM
same,Activity,Rattus norvegicus [6],Non-Toxic
same,inhibition (INH),Cytochrome P450 3A4; human,Not Active
same,beta t1/2,Rattus norvegicus [7],6.2 h
same,PPB,Plasma [8],95.8%
same,Ratio,[10],>24
same,solubility,[1]; buffer,13 µM
same,F,Rattus norvegicus [9],21%
CCN1CCc2c(sc(NC(=O)Nc3ccc(Cl)cc3)c2C(N)=O)C1 [listing 2 of 2 here],Activity,Rattus norvegicus [11],Active
same,Activity,Escherichia coli [12],inactive
same,Activity,Escherichia coli [13],inactive
CC[N+]1(C)CCc2c(sc(NC(=O)Nc3ccc(Cl)cc3)c2C(N)=O)C1 (stereo unspecified),IC50,[2],3.38 µM
same,EC50,Danio rerio [4],1.96 µM
NC(=O)c1c(NC(=O)Nc2ccc(Cl)cc2)sc2c1CC[N+]1(CCCC1)C2,IC50,[2],3.51 µM
same,EC50,Danio rerio [4],0.41 µM
CC1(C)Cc2c(sc(NC(=O)Nc3ccc(Cl)cc3)c2C(N)=O)C(C)(C)N1,solubility,[1]; buffer,83 µM
CN1[C@@H]2CC[C@H]1c1c(sc(NC(=O)Nc3ccc(Cl)cc3)c1C(N)=O)C2.Cl,IC50,Cytochrome P450 2C19,58 µM
same,%max,Danio rerio [14],98%
same,IC50,Cytochrome P450 2C9,60 µM
same,Drug metabolism,[3],Metabolite_Notdetected
same,Stability,[15],Stable
same,EC50,Danio rerio [4],0.12 µM
same,IC50,Cytochrome P450 2D6,> 100 µM
same,fraction unbound,[16],0.093 to 0.11
same,IC50,HepG2,> 300 µM
same,Activity,Rattus norvegicus [17],Non-Toxic
same,Papp,[18],5.2 ×10⁻⁶ cm/s
same,Activity,Rattus norvegicus [6],Non-Toxic
same,IC50,Cytochrome P450 3A4,46 µM
same,half-life,[19],7.8 h
same,fraction unbound,[20],0.099 to 0.14
same,Ratio,[10],47
same,fraction unbound,[21],0.1
same,solubility,[1]; [49],86 µM
same,bioavailability,[22],> 50%
NC(=O)c1c(NC(=O)Nc2ccc(Cl)cc2)sc2c1CCN(CCCNC(=O)CCc1c[nH]c3ccccc13)C2,IC50,[2],20.1 µM
same,Drug metabolism,[3],Metabolite_Detected
same,EC50,Danio rerio [4],0.1 µM
same,fraction unbound,[16],0.001
same,IC50,HepG2,17 µM
same,Activity,Rattus norvegicus [6],Non-Toxic
same,half-life,[19],7.1 h
same,fraction unbound,[20],0.001
same,Ratio,[10],201
same,solubility,[1]; [49],86 µM
same,bioavailability,[22],> 1%
NC(=O)c1c(NC(=O)Nc2ccc(Cl)cc2)sc2c1CC[N+]1(CCOCC1)C2,IC50,[2],12.4 µM
same,EC50,Danio rerio [4],1.21 µM
CN1[C@@H]2CC[C@H]1c1c(sc(NC(=O)Nc3ccc(Cl)cc3)c1C(N)=O)C2,Activity,Escherichia coli [12],inactive
same,Activity,Pseudomonas aeruginosa [23],inactive
same,Activity,Escherichia coli [13],inactive
same,Activity,Pseudomonas aeruginosa [24],inactive
same,Activity,Pseudomonas aeruginosa [25],inactive
same,Activity,Pseudomonas aeruginosa [26],inactive
same,Activity,Pseudomonas aeruginosa [27],inactive
same,Activity,Pseudomonas aeruginosa [28],inactive
same,Activity,Pseudomonas aeruginosa [29],inactive
same,Activity,Pseudomonas aeruginosa [30],inactive
same,Activity,Pseudomonas aeruginosa [31],inactive
same,Activity,Pseudomonas aeruginosa [32],inactive
same,Activity,Pseudomonas aeruginosa [33],inactive
same,Activity,Rattus norvegicus [34],Active
same,Activity,Rattus norvegicus [35],Active
same,Activity,Pseudomonas aeruginosa [36],inactive
same,Activity,Pseudomonas aeruginosa [37],inactive
same,Activity,[38],inactive
same,Activity,[39],inactive
same,Activity,Pseudomonas aeruginosa [40],inactive
same,Activity,Pseudomonas aeruginosa [41],inactive
same,Activity,[42],inactive
same,Activity,Pseudomonas aeruginosa [43],inactive
same,Activity,Pseudomonas aeruginosa [44],inactive
same,Activity,Pseudomonas aeruginosa [45],inactive
same,Activity,Pseudomonas aeruginosa [46],inactive
same,Activity,Pseudomonas aeruginosa [47],inactive
same,Activity,[48],inactive
"CN1[C@@H]2CC[C@H]1c1c(sc(NC(=O)Nc3ccc(Cl)cc3)c1C(N)=O)C2 (single isomer, unassigned)",solubility,[1]; [49],76 µM
CCN1CCc2c(sc(NC(=O)Nc3ccc(I)cc3)c2C(N)=O)C1,EC50,Danio rerio [4],1.62 µM
CN1[C@H]2CC[C@@H]1c1c(sc(NC(=O)Nc3ccc(Cl)cc3)c1C(N)=O)C2,EC50,Danio rerio [4],> 2.25 µM
